Key:
[1] = tested on: A375; test: MTT antiviability assay; format: cell-based; details: Homo sapiens, A-375, 72 h
[2] = tested on: HPAC; test: MTT antiviability assay; format: cell-based; details: Homo sapiens, 72 h
[3] = tested on: Aspc‐1 cells; test: Colony formation assay; format: cell-based, human; details: 14 days
Outline: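 Cells were seeded at 5000-8000 per well and treated with test compound the next day, from DMSO stocks diluted in medium. Medium with vehicle or compound was replaced every 4 days. Cells were then methanol-fixed and crystal violet-stained. Colonies of more than 50 cells were counted under an inverted microscope and expressed as a percentage of colony numbers. Mean of n = 3, with SD.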

[4] = tested on: LO2; details: LO2, Human hepatic cells (normal cell line); ref Zhang et al (2016) 35; cited from earlier work
[5] = tested on: Aspc‐1 cells; test: Annexin V/PI apoptosis assay; format: cell-based, human; details: 24 hours
Outline: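 Cells were treated with a range of concentrations for 24 hours, washed with PBS, then stained with annexin V‑FITC and propidium iodide for 15 minutes in the dark. […] Early (annexin V) and late (PI) apoptotic cells are reported as percentages, mean of n = 3 with SD.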

[6] = biological target: Lck (Homo sapiens, UniProt P06239); test: Radiometric kinase IC50 assay; format: biochemical
Lck, sequence (P06239 whole entry): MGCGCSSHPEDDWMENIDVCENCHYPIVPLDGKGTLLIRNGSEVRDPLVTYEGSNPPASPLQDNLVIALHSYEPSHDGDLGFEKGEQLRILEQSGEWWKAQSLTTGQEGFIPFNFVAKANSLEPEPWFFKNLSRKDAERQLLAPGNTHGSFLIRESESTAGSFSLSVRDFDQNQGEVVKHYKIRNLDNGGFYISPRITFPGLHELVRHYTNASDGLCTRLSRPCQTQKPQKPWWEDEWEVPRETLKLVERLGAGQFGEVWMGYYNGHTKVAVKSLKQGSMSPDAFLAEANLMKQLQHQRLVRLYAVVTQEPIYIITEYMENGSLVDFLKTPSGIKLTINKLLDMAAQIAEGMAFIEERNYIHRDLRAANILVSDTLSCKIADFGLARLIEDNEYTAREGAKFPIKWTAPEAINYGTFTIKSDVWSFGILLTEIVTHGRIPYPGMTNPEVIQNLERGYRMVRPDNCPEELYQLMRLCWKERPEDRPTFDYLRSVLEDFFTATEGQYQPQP

[7] = tested on: Capan‐2; test: MTT antiviability assay; format: cell-based; details: Homo sapiens, Capan-2, 72 h
[8] = tested on: Bxpc‐3; test: MTT antiviability assay; format: cell-based; details: Homo sapiens, BXPC-3, 72 h
[9] = Body weight during treatment in xenograft models; format: in vivo, NOD‐SCID mice; details: Aspc‐1 and Bxpc‐3 xenograft models; 20 or 40 mg/kg/d p.o., 18 days
Outline: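 Six‑week‑old female NOD‑SCID mice received 5 × 10⁶–1 × 10⁷ cells s.c. in the right flank and were grouped (6 per group) at about 200 mm³. Test compound in 25% (v/v) PEG400 plus 5% DMSO in deionized water was given by oral gavage once daily for 18 days, alongside vehicle controls. Mean body weight with SD was recorded.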

[10] = tested on: Miapaca‐2 metastatic model; test: Experimental metastasis assay; format: in vivo, NOD‐SCID mice; details: 40 mg/kg/d
Outline: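 Miapaca‑2 cells (5 × 10⁶) were injected into the tail vein of 5‑ to 6‑week‑old female NOD‑SCID mice. Mice were randomized immediately into 5 groups of 6 and given test compound p.o. at 20 or 40 mg/kg, comparators, or vehicle. […] Kaplan–Meier analysis used a log rank test against control.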

[11] = tested on: HT29; details: HT29, Colorectal carcinoma; mean ± SD; ref Zhang et al (2016) 35; cited from earlier work
[12] = tested on: AKT; test: Western blot, AKT phosphorylation; format: cell-based, human; details: Aspc‐1 and Bxpc‐3 cells, 12 hours
Outline: (§1)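 Aspc-1 and Bxpc-3 cells were grown overnight in complete medium and treated with test compound for 12 h. Cells were lysed in RIPA buffer and protein was quantified. Lysates were run on SDS-PAGE and transferred to PVDF, then blocked 2 h in TBS-T with 5% non-fat milk. Blots were probed for pAKT Ser473, pERK Thr202/Tyr204, pSTAT3 Tyr705, the matching total proteins and β-actin. Detection was by enhanced chemiluminescence.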

[13] = tested on: NCI‐N87; test: MTT antiviability assay; format: cell-based; details: Homo sapiens, NCI-N87, 72 h
[14] = tested on: HepG2; details: HepG2, Hepatocarcinoma; ref Zhang et al (2016) 35; cited from earlier work
[15] = tested on: FOSL1; test: Immunohistochemistry of xenograft tumor tissues; format: in vivo, NOD‐SCID mice; details: Aspc‐1 and Bxpc‐3 models; LY‐1816 and dasatinib 40 mg/kg/d p.o., gemcitabine 80 mg/kg/wk; IHC
Outline: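 Six-week-old female NOD-SCID mice received 5 × 10⁶ to 1 × 10⁷ cells s.c. in the right flank. Treatment began at about 200 mm³. Test compound (40 mg/kg/d) was given once daily by oral gavage in 25% PEG400 plus 5% DMSO in water. Tumors were resected at the end of dosing. Frozen sections were immunostained and imaged by light microscopy.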

[16] = biological target: Lyn (Homo sapiens, UniProt P07948); test: Radiometric kinase IC50 assay; format: biochemical
Lyn, sequence (P07948 whole entry): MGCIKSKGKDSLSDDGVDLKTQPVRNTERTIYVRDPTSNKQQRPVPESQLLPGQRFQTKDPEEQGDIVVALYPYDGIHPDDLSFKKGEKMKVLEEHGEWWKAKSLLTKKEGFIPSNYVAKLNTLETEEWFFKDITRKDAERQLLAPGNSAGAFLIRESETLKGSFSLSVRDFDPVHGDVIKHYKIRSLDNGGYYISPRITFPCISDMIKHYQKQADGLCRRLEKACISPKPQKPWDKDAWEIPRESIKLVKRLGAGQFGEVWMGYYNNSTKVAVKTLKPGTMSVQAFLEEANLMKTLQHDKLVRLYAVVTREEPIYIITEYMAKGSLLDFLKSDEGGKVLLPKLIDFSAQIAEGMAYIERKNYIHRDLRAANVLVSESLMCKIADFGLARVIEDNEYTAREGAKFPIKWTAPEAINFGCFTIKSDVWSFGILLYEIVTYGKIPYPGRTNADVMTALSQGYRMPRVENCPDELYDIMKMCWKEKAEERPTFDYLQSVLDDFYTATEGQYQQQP

[17] = tested on: HPAF‐II; test: MTT antiviability assay; format: cell-based; details: Homo sapiens, 72 h
[18] = biological target: Yes (Homo sapiens, UniProt P07947); test: Radiometric kinase IC50 assay; format: biochemical
Yes, sequence (P07947 whole entry): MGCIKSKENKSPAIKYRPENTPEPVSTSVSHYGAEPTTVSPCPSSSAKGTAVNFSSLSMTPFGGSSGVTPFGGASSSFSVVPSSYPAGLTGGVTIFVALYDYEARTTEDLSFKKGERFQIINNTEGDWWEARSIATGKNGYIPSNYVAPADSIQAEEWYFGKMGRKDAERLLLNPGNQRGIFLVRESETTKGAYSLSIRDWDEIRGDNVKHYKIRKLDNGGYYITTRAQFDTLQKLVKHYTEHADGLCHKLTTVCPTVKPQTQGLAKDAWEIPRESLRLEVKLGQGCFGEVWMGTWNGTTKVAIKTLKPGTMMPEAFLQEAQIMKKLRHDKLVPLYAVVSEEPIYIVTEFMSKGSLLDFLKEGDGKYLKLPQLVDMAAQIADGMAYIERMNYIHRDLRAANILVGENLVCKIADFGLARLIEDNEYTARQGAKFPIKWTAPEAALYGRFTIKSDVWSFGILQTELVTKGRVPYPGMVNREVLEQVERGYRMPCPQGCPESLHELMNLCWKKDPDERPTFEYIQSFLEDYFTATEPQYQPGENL

[19] = biological target: Src (Homo sapiens, UniProt P12931); format: cell-based; details: 12 hours, western blot
Src, sequence (P12931 whole entry): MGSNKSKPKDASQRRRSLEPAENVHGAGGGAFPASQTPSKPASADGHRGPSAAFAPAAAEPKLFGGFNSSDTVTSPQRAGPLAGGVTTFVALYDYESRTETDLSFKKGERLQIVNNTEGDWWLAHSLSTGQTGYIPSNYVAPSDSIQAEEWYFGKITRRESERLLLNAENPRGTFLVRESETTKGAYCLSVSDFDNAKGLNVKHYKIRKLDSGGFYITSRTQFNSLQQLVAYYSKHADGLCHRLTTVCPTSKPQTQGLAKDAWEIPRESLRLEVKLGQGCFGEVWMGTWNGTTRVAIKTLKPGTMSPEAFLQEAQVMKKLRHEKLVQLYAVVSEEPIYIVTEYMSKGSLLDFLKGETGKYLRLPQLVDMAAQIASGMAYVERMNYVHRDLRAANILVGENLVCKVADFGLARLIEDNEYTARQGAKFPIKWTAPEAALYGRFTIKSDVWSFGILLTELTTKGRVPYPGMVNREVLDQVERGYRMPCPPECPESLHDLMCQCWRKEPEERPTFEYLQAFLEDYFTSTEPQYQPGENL

[20] = tested on: COLO‐205; test: MTT antiviability assay; format: cell-based; details: Homo sapiens, COLO 205, 72 h
[21] = tested on: MDA‐MB‐436; test: MTT antiviability assay; format: cell-based; details: Homo sapiens, MDA-MB-436, 72 h
[22] = tested on: PANC‐1; test: MTT antiviability assay; format: cell-based; details: Homo sapiens, PANC-1, 72 h
[23] = biological target: Fyn (Homo sapiens, UniProt P06241); test: Radiometric kinase IC50 assay; format: biochemical
Fyn, sequence (P06241 whole entry): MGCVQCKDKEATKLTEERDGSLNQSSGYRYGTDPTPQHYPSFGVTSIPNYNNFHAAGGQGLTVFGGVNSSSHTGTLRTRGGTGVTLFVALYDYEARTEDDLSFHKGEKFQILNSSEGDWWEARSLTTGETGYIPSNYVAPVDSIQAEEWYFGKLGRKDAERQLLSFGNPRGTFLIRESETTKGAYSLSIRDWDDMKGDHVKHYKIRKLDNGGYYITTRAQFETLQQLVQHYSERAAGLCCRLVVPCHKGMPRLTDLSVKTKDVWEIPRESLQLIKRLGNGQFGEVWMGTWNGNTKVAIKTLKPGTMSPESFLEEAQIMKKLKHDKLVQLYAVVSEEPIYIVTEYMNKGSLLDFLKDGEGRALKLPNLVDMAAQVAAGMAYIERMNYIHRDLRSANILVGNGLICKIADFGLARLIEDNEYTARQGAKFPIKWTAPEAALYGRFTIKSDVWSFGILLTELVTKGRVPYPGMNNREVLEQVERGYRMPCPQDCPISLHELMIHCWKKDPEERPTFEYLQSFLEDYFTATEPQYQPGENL

[24] = tested on: Aspc‐1 cells; test: Transwell invasion assay; format: cell-based, human
Outline: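 Inserts were precoated with polymerized collagen type I. Cells were seeded on the insert bottom in serum‑free medium with serial dilutions of test compound or vehicle, with 10% FBS medium in the lower chamber. After one day, cells were stained with calcein‑AM and optical sections taken at 10‑μm intervals. Invasion was scored as cells moving >20 μm into collagen; n = 3, mean with SD.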

[25] = tested on: STAT3; test: Western blot, STAT3 phosphorylation; format: cell-based, human; details: Aspc‐1 and Bxpc‐3 cells, 12 hours
Outline: as §1

[26] = tested on: DU145; details: DU145, Prostate carcinoma; ref Zhang et al (2016) 35; cited from earlier work
[27] = tested on: BT474; details: BT474, Breast cancer; ref Zhang et al (2016) 35; cited from earlier work
[28] = tested on: ZR‐75‐1; details: ZR‐75‐1, Breast cancer; ref Zhang et al (2016) 35; cited from earlier work

For `Cc1ccc(NC(=O)c2ccc(C)c(C(F)(F)F)c2)cc1C#Cc1nn(C2CCC(O)CC2)c2ncnc(N)c12` (centres unmarked) [LY‐1816, N‐(3‐((4‐amino‐1‐(4‐hydroxycyclohexyl)‐1H‐pyrazolo[3,4‐d]pyrimidin‐3‐yl)ethynyl)‐4‐methylphenyl)‐4‐methyl‐3‐(trifluoromethyl)benzamide], the IC50 [1] was 134 ± 2 nM, the IC50 [2] was 45 ± 4 nM and the colony growth [3] was “significantly inhibited the colony growth”. The IC50 [4] was > 10000 nM, the “apoptosis (annexin V and PI‐positive populations)” value [5] was “significantly increased the annexin V and PI‐positive populations” and the IC50 [6] was 14 nM. The IC50 [7] was 97 ± 14 nM, the IC50 [8] was 58 ± 11 nM and the body weight [9] was “no significant decrease in body weight”. For the same molecule, the “mice alive at day 105” value [10] was 33%, the IC50 [11] was 231 ± 12 nM and the “phosphorylation of AKT” value [12] was “very weak or no impact on the phosphorylation of ERK and AKT”. For the same molecule, the IC50 [13] was 147 ± 44 nM, the IC50 [14] was > 10000 nM and the “expression of FOSL1 in tumor tissues” value [15] was “evidently reduced”. For the same molecule, the IC50 [16] was 4 nM, the IC50 [17] was 215 ± 31 nM and the IC50 [18] was 1 nM. For the same molecule, the “phosphorylation of Src” value ([19]; 10 PDAC cell lines) was “potently inhibited the phosphorylation of Src”, the Src phosphorylation ([19]; HT29 and HCT116 cells) was “relatively weak potency” and the IC50 [20] was 17 ± 1 nM. The IC50 [21] was > 10000 nM, the IC50 [22] was 123 ± 15 nM and the IC50 [23] was 6 nM. For the same molecule, the cell invasion [24] was “significantly suppressed the invasion”, the “phosphorylation of STAT3” value [25] was “significantly inhibit STAT3 phosphorylation” and the IC50 [26] was > 10000 nM. The IC50 [27] was > 10000 nM and the IC50 [28] was ~10000 nM.

— paper PMC6447837 (Cancer Science, 2019)
